Measured values taken from ChEMBL document CHEMBL3351278, “Pyridine-3-carboxamide-6-yl-ureas as novel inhibitors of bacterial DNA gyrase: structure based design, synthesis, SAR and antimicrobial activity” (Eur J Med Chem, 2014).
≈ marks a conversion by molar mass, not a printed value.

Experiments:
[1] = biological target: DNA gyrase (Escherichia coli, UniProt P0AES4+P0AES6); test: Inhibition of Escherichia coli GyrB A2B2 subunits assessed reduction in DNA supercoiling activity by malachite green dye based by spectrophotometry; type: protein-complex assay
In short: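 Inhibition was measured as loss of ATPase activity of the E. coli GyrB enzyme and reported as IC50.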

[2] = test system: Staphylococcus aureus; test: Antibacterial activity against Staphylococcus aureus ATCC 29213 incubated for 24 hrs by broth microdilution method; type: functional; conditions: ATCC 29213, 24 h
[3] = test system: Enterococcus faecalis; test: Antibacterial activity against Enterococcus faecalis ATCC 29212 incubated for 24 hrs by broth microdilution method; type: functional; conditions: ATCC 29212, 24 h
[4] = test system: Streptococcus pyogenes; test: Antibacterial activity against Streptococcus pyogenes ATCC 51339 incubated for 24 hrs by broth microdilution method; type: functional; conditions: ATCC 51339, 24 h
[5] = test system: Haemophilus influenzae; test: Antibacterial activity against Haemophilus influenzae ATCC 49247 incubated for 24 hrs by broth microdilution method; type: functional; conditions: ATCC 49247, 24 h
[6] = Retention time of the compound by HPLC method; type: physicochemical
[7] = test system: Staphylococcus aureus; test: Antibacterial activity against Staphylococcus aureus ATCC 29213 expressing GyrB T173N mutant incubated for 24 hrs by broth microdilution method; type: functional; conditions: ATCC 29213, 24 h
[8] = test system: Streptococcus pyogenes; test: Antibacterial activity against Streptococcus pyogenes ATCC 51339 expressing ParE A53S mutant incubated for 24 hrs by broth microdilution method; type: functional; conditions: ATCC 51339, 24 h
[9] = test system: Staphylococcus aureus; test: Antibacterial activity against Staphylococcus aureus ATCC 29213 expressing GyrB T173N and ParE T167N mutant incubated for 24 hrs by broth microdilution method; type: functional; conditions: ATCC 29213, 24 h
[10] = test system: Staphylococcus epidermidis; test: Antibacterial activity against Staphylococcus epidermidis ATCC 12228 incubated for 24 hrs by broth microdilution method; type: functional; conditions: ATCC 12228, 24 h
[11] = test system: Streptococcus pneumoniae; test: Antibacterial activity against Streptococcus pneumoniae ATCC 49616 incubated for 24 hrs by broth microdilution method; type: functional; conditions: ATCC 49616, 24 h
[12] = test system: Escherichia coli; test: Antibacterial activity against Escherichia coli ATCC 25922 incubated for 24 hrs by broth microdilution method; type: functional; conditions: ATCC 25922, 24 h
[13] = test system: Escherichia coli; test: Antibacterial activity against Escherichia coli N43 expressing efflux pump mutant incubated for 24 hrs by broth microdilution method; type: functional; conditions: N43, 24 h

Row | IC50 [1] [µM] | MIC [2] [µg/mL] | MIC [3] [µg/mL] | MIC [4] [µg/mL] | MIC [5] [µg/mL] | Retention_time [6] [min] | Compound | MIC [7] [µg/mL] | MIC [8] [µg/mL] | MIC [9] [µg/mL] | MIC [10] [µg/mL] | MIC [11] [µg/mL] | MIC [12] [µg/mL] | MIC [13] [µg/mL]
1 | 0.093 | 8 (≈ 21.2 µM) | 0.5 (≈ 1.32 µM) | 1 (≈ 2.65 µM) | > 64 | 1.38 | CCNC(=O)Nc1cc(Nc2cccnc2)c(C(=O)Nc2cccnc2)cn1 | – | – | – | – | – | – | –
2 | 0.099 | 1 (≈ 2.48 µM) | 0.5 (≈ 1.24 µM) | 32 (≈ 79.3 µM) | > 64 | 1.75 | CCNC(=O)Nc1cc(Nc2cccc(C)c2)c(C(=O)Nc2cccc(C)c2)cn1 | – | – | – | – | – | – | –
3 | 5.3 | > 64 | > 64 | > 64 | > 64 | 1.24 | CCNC(=O)Nc1ccc(C(=O)Nc2ccnc(C)c2)cn1 | – | – | – | – | – | – | –
4 | 6 | > 256 | 256 (≈ 897 µM) | 32 (≈ 112 µM) | > 256 | 1.25 | CCNC(=O)Nc1ccc(C(=O)Nc2cccnc2)cn1 | – | – | – | – | – | – | –
5 | 40.4 | > 256 | > 256 | > 256 | > 256 | 1.84 | CCNC(=O)Nc1ccc(C(=O)Nc2cccc(CC)c2)cn1 | – | – | – | – | – | – | –
6 | 2.1 | > 64 | > 64 | > 64 | > 64 | 1.7 | CCNC(=O)Nc1ccc(C(=O)Nc2ccccc2Cl)cn1 | – | – | – | – | – | – | –
7 | 33.2 | > 64 | > 64 | > 64 | > 64 | 1.18 | CCNC(=O)Nc1cc(N2CCN(C)CC2)c(C(=O)Nc2nccs2)cn1 | – | – | – | – | – | – | –
8 | 4.81 | > 64 | 2 (≈ 5.12 µM) | 8 (≈ 20.5 µM) | > 64 | 1.3 | CCNC(=O)Nc1cc(NCc2cccnc2)c(C(=O)Nc2ccccc2)cn1 | – | – | – | – | – | – | –
9 | 23.1 | > 64 | > 64 | > 64 | > 64 | 1.67 | CCNC(=O)Nc1ccc(C(=O)NC2CCCCC2)cn1 | – | – | – | – | – | – | –
10 | 3.02 | > 64 | 64 (≈ 162 µM) | 64 (≈ 162 µM) | > 64 | 1.6 | CCNC(=O)Nc1cc(-c2cccnc2)c(C(=O)Nc2cccc(Cl)c2)cn1 | – | – | – | – | – | – | –
11 | 3.3 | > 64 | > 64 | > 64 | > 64 | 1.83 | CCNC(=O)Nc1ccc(C(=O)Nc2ccc(Cl)cc2)cn1 | – | – | – | – | – | – | –
12 | 0.81 | > 64 | 4 (≈ 10.1 µM) | > 64 | > 64 | 1.88 | CCNC(=O)Nc1cc(-c2ccccc2)c(C(=O)Nc2cccc(Cl)c2)cn1 | – | – | – | – | – | – | –
13 | 0.96 | > 64 | > 64 | > 64 | > 64 | 1.43 | CCNC(=O)Nc1ccc(C(=O)Nc2ncc(C(=O)O)s2)cn1 | – | – | – | – | – | – | –
14 | 0.56 | > 64 | 64 (≈ 174 µM) | 64 (≈ 174 µM) | > 64 | 1.36 | CCNC(=O)Nc1cc(-c2cccnc2)c(C(=O)Nc2nccs2)cn1 | – | – | – | – | – | – | –
15 | 2 | > 16 | 0.5 (≈ 1.28 µM) | 1 (≈ 2.56 µM) | > 64 | 1.24 | CCNC(=O)Nc1cc(Nc2ccccc2)c(C(=O)NCc2cccnc2)cn1 | – | – | – | – | – | – | –
16 | 14 | > 64 | > 64 | > 64 | > 64 | 1.66 | CCNC(=O)Nc1ccc(C(=O)Nc2cc(C(=O)OC)ccn2)cn1 | – | – | – | – | – | – | –
17 | 7.7 | > 64 | > 16 | > 16 | > 16 | 1.69 | CCNC(=O)Nc1ccc(C(=O)Nc2ccccc2)cn1 | – | – | – | – | – | – | –
18 | 3.8 | > 64 | > 64 | 32 (≈ 103 µM) | > 64 | 1.69 | CCNC(=O)Nc1ccc(C(=O)Nc2cccc(C#N)c2)cn1 | – | – | – | – | – | – | –

Row | IC50 [1] [µM] | MIC [2] [µg/mL] | MIC [3] [µg/mL] | MIC [4] [µg/mL] | MIC [5] [µg/mL] | Retention_time [6] [min] | Compound | MIC [7] [µg/mL] | MIC [8] [µg/mL] | MIC [9] [µg/mL] | MIC [10] [µg/mL] | MIC [11] [µg/mL] | MIC [12] [µg/mL] | MIC [13] [µg/mL]
19 | 0.15 | > 16 | 0.25 (≈ 0.564 µM) | > 16 | > 64 | 1.54 | CCNC(=O)Nc1cc(Nc2ccccc2)c(C(=O)Nc2ccc(-n3cncn3)nc2)cn1 | – | – | – | – | – | – | –
20 | 3.5 | > 64 | 64 (≈ 224 µM) | 64 (≈ 224 µM) | > 64 | 1.19 | CCNC(=O)Nc1ccc(C(=O)Nc2ccncc2)cn1 | – | – | – | – | – | – | –
21 | 2.12 | > 64 | > 64 | > 64 | > 64 | 1.7 | CCNC(=O)Nc1cc(NC2CCCCC2)c(C(=O)Nc2cccc(C)c2)cn1 | – | – | – | – | – | – | –
22 | 5.66 | > 64 | > 64 | > 64 | > 64 | 0.27 | CCNC(=O)Nc1cc(N2CCN(C)CC2)c(C(=O)Nc2cccnc2)cn1 | – | – | – | – | – | – | –
23 | 5.14 | > 64 | > 64 | > 64 | > 64 | 1.36 | CCNC(=O)Nc1cc(N2CCN(C)CC2)c(C(=O)Nc2cccc(Cl)c2)cn1 | – | – | – | – | – | – | –
24 | 7.5 | > 64 | > 64 | > 64 | > 64 | 1.77 | CCNC(=O)Nc1ccc(C(=O)Nc2cc(Cl)ccc2C)cn1 | – | – | – | – | – | – | –
25 | < 0.75 | – | < 0.25 | – | – | – | CCNC(=O)Nc1nc2cc(-c3cccnc3)cc(-c3ccccn3)c2s1 | – | – | – | – | – | – | –
26 | 0.42 | > 64 | > 64 | > 64 | > 64 | 1.52 | CCNC(=O)Nc1ccc(C(=O)Nc2nccs2)cn1 | – | – | – | – | – | – | –
27 | 7.27 | > 64 | 64 (≈ 170 µM) | > 64 | > 64 | 1.51 | CCNC(=O)Nc1cc(-c2cccnc2)c(C(=O)Nc2cccc(C)c2)cn1 | – | – | – | – | – | – | –
28 | 8.4 | > 64 | > 64 | > 64 | > 64 | 1.64 | CCNC(=O)Nc1ccc(C(=O)Nc2ccc3c(C)cc(=O)oc3c2)cn1 | – | – | – | – | – | – | –
29 | 0.55 | > 64 | 32 (≈ 83.2 µM) | 64 (≈ 166 µM) | > 64 | 1.44 | CCNC(=O)Nc1cc(-n2ccnc2)c(C(=O)Nc2cccc(Cl)c2)cn1 | – | – | – | – | – | – | –
30 | 1.13 | > 64 | 64 (≈ 177 µM) | 64 (≈ 177 µM) | > 64 | 1.12 | CCNC(=O)Nc1cc(-c2cccnc2)c(C(=O)Nc2cccnc2)cn1 | – | – | – | – | – | – | –
31 | 0.66 | > 64 | 8 (≈ 20.4 µM) | 8 (≈ 20.4 µM) | > 64 | 1.23 | CCNC(=O)Nc1cc(NCc2cccnc2)c(C(=O)Nc2cccnc2)cn1 | – | – | – | – | – | – | –
32 | 24.5 | > 256 | > 256 | > 256 | > 256 | 1.44 | CCNC(=O)Nc1ccc(C(=O)Nc2cccc(C(N)=O)c2)cn1 | – | – | – | – | – | – | –
33 | 0.098 | > 64 | > 64 | > 64 | > 64 | 1.51 | CCNC(=O)Nc1cc(Nc2cccc(C)c2)c(C(=O)Nc2nccs2)cn1 | – | – | – | – | – | – | –
34 | 4.9 | > 16 | > 16 | > 16 | > 64 | 1.93 | CCNC(=O)Nc1cc(Oc2ccccc2)c(C(=O)Nc2ccccc2)cn1 | – | – | – | – | – | – | –
35 | 18 | > 64 | > 64 | > 64 | > 64 | 1.26 | CCNC(=O)Nc1cc(N2CCN(C)CC2)c(C(=O)Nc2cccc(C)c2)cn1 | – | – | – | – | – | – | –

Row | Compound | IC50 [1] [µM] | MIC [2] [µg/mL] | MIC [3] [µg/mL] | MIC [4] [µg/mL] | MIC [5] [µg/mL] | Retention_time [6] [min] | MIC [7] [µg/mL] | MIC [8] [µg/mL] | MIC [9] [µg/mL] | MIC [10] [µg/mL] | MIC [11] [µg/mL] | MIC [12] [µg/mL] | MIC [13] [µg/mL]
36 | CCNC(=O)Nc1ccc(C(=O)Nc2cccc(C)c2)cn1 | 3.4 | 32 (≈ 107 µM) | 32 (≈ 107 µM) | 32 (≈ 107 µM) | > 64 | 1.76 | > 64 | > 64 | – | – | – | – | –
37 | CCNC(=O)Nc1cc(Nc2ccccc2)c(C(=O)Nc2cccc(Cl)c2)cn1 | 0.15 | 0.5 (≈ 1.22 µM) | 0.125 (≈ 0.305 µM) | 4 (≈ 9.76 µM) | > 64 | 1.71 | 1 (≈ 2.44 µM) | 32 (≈ 78.1 µM) | > 64 | 0.5 (≈ 1.22 µM) | 1 (≈ 2.44 µM) | > 64 | > 64
38 | CCNC(=O)Nc1ccc(C(=O)Nc2cccc(F)c2)cn1 | 3 | 32 (≈ 106 µM) | 32 (≈ 106 µM) | 32 (≈ 106 µM) | > 64 | 1.74 | > 64 | > 64 | – | – | – | – | –
39 | CCNC(=O)Nc1ccc(C(=O)Nc2cccc(Cl)c2)cn1 | 1.6 | 16 (≈ 50.2 µM) | 16 (≈ 50.2 µM) | 16 (≈ 50.2 µM) | > 64 | 1.84 | > 64 | > 64 | – | – | – | – | –
40 | CCNC(=O)Nc1ccc(C(=O)Nc2ccc(OC)c(OC)c2)cn1 | 6.2 | > 64 | 32 (≈ 92.9 µM) | 32 (≈ 92.9 µM) | > 64 | 1.59 | – | > 64 | – | – | – | – | –
